Assay [1] in a line: Cytotoxicity against mouse L5178Y cells by MTT assay. The class given is functional, cell-based. In short, it runs like this: (§1)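 MTT assay on mouse lymphoma L5178Y and human ovarian cancer A2780 cells, as in the earlier reports the paper cites. Positive controls were kahalalide F for L5178Y and cisplatin for A2780. Negative control was medium with 0.1% DMSO. Results are given as IC50 in μM.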
In general terms: Tetrazolium assays rely on reduction of a dye to a coloured formazan, in cell work by metabolically active cells.

The nature of assay [2]: Cytotoxicity against human A2780 cells by MTT assay. Format: functional, cell-based. In short, it runs like this:
as §1

For orientation: IC50 means the concentration at which inhibition is half-maximal. Lower therefore signals greater potency. As for `C[C@H]1CCC/C=C/[C@H](O)/C=C\[C@H](O)/C=C/C(=O)O1`, the results for the IC50 in assay [1] and in assay [2] were 21 µM and more than 50 µM, respectively.
In the same order, the values of `C[C@H]1CCC[C@@H](O)/C=C/C=C\[C@@H](O)/C=C/C(=O)O1` are 3.9 µM and 12 µM.
For `C[C@H]1CCC/C=C\[C@H](O)[C@H]2O[C@H]2[C@H](O)/C=C/C(=O)O1`, the IC50 in assay [1] and in assay [2] was more than 50 µM throughout.
With `C[C@H]1CCCCC[C@H](O)CC[C@H](O)/C=C/C(=O)O1`, the 50% inhibitory concentration (IC50) is 39 µM in assay [1] and more than 50 µM in assay [2].
Turning to `C[C@H]1CCC[C@@H](O)/C=C/C=C\[C@H](O)/C=C/C(=O)O1`, the concentration for half-maximal inhibition (IC50) in assay [1] was determined as 3.4 µM; in assay [2], 1.2 µM.
The corresponding values for `CO[C@H]1/C=C\CCC[C@H](C)OC(=O)/C=C/[C@@H](O)/C=C\1` are 0.7 µM and 28 µM.
The corresponding values for `C[C@H]1CCC/C=C\[C@H](O)/C=C\[C@H](O)/C=C/C(=O)O1` are 21 µM and 43 µM.
In the same order, the values of `CO[C@H]1/C=C/C=C\C(=O)CCC(=O)O[C@@H](C)CCC1` are 11 µM and more than 50 µM.
As to `C[C@H]1CCC/C=C/[C@H](O)[C@H]2O[C@H]2[C@H](O)/C=C/C(=O)O1`, the 50% inhibitory concentration (IC50) in assay [1] and in assay [2] was more than 50 µM each time.
As to `C[C@H]1CCC[C@@H](O)/C=C/C=C\C(=O)CCC(=O)O1`, the IC50 in assay [1] was more than 50 µM; in assay [2] it was 36 µM.
In assay [1], `C/C=C1\NC(=O)[C@H](Cc2ccccc2)NC(=O)[C@H](C(C)C)NC(=O)[C@@H]([C@@H](C)CC)NC(=O)[C@@H](NC(=O)[C@H](NC(=O)[C@H](CCCN)NC(=O)[C@H]2CCCN2C(=O)[C@@H](NC(=O)[C@H](NC(=O)[C@@H](NC(=O)[C@@H](NC(=O)CCCC(C)C)C(C)C)[C@@H](C)O)C(C)C)C(C)C)[C@@H](C)CC)[C@@H](C)OC(=O)[C@H](C(C)C)NC1=O` had an IC50 of 4.3 µM. This lies in the single-digit micromolar range.
Consider `CO[C@H]1/C=C\CCC[C@H](C)OC(=O)CCC(=O)/C=C\1`, for which the concentration for half-maximal inhibition (IC50) in assay [1] was 5.6 µM; in assay [2], more than 50 µM.

Source of the values: ChEMBL document CHEMBL3867447, “Cytotoxic 14-Membered Macrolides from a Mangrove-Derived Endophytic Fungus, Pestalotiopsis microspora” (J Nat Prod, 2016).
